# Screening results from PubChem.
# T cruzi inh – blocks replication of Trypanosoma cruzi. T. cruzi beta-gal in NIH3T3, luminescence, 90 h. inhibition, % (concentration not given with the values). 1.4% of 300,000 active. AID 1885;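 active means mean inhibition across valid replicates above about 55%, limit read from the data; inconclusive means mean below that limit but half or more replicates reach it; inactive means mean below it, under half of replicates reach it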;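 further: signal also drops with host cell toxicity which is not excluded here; 0% = plate median of DMSO wells and 100% = zero luminescence signal; higher percent means less beta-gal luminescence so fewer parasites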
#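 System – NIH/3T3 host cells with β-galactosidase reporter T. cruzi · Doses – single 50 nL compound addition per well in DMSO · Reagent – 5000 T. cruzi trypomastigotes/well · Medium – Low-serum DMEM with 2% FBS · Timing – ≥90 h infection period, 3 h prior cell attachment · Evaluation – parasite load inhibition, % · Technique – GalScreen luminescence, 60 min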
# PfHsp90 set2 – reduces growth (ATP signal) of yeast expressing P. falciparum Hsp90; S. cerevisiae expressing PfHsp90, BacTiter-Glo ATP, 48 h; yeast lacking PDR1 and PDR3 efflux regulators; inhibition, % at 9.4 µM; 0.32% of 310,000 active; AID 504621;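 active means every replicate shows inhibition above about 80%, whatever the replicate mean, limit read from the data; inconclusive means mean inhibition reaches the set limit but some replicate falls short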;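 further: 0% = DMSO neutral controls and 100% = 20 µM radicicol positive controls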
# PvdQ acylase – blocks Pseudomonas aeruginosa PvdQ acylase activity; purified PvdQ acylase, fluorescence plate reader; inhibition, % at 10 µM; 0.063% of 340,000 active; in the data active means inhibition above about 30%, passing the limit was not always enough; inconclusive means no clear call, values can overlap the other calls;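 further: 0% = vehicle neutral wells and 100% = reference inhibitor wells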
# HSF1 activator – increases HSF-1 driven luciferase reporter signal | 1.7% of 300,000 active | AID 504408 | NIH3T3-HGL HSF-1 luciferase reporter, MG132, 8 h; 100% = twice DMSO control signal | activation, % at 9 µM;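 active means mean replicate activation of at least 50% with a set share of replicates each reaching 50%; inconclusive means only one of those two conditions met; inactive means mean below 50% and too few replicates reaching it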;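 further: 0% = median of the neutral control wells and 100% = twice that signal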
# CaV13 ICDI inh – Primary screen for inhibitors of IQ motif and Ca2+-dependent inactivation inhibitor domain binding in CACNA1D, Förster resonance energy transfer in living cells, …. AID 743397. 0.098% of 340,000 active. HEK cells, CFP/YFP FRET ICDI-IQ, plate reader, 10 min; percent FRET-ratio fall versus neutral wells. inhibition, % at 12.3 µM;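 active means mean replicate inhibition of at least 30% and at least 1% of replicates passing that level; inconclusive means only one of the two criteria is met; inactive means neither criterion is met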;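 further: 0% = median of the neutral control wells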
# Glyco luc inh – N-linked glycosylation inhibition; D54 ERlucT glycosylation luciferase reporter, 24 h; percent of 100 nM tunicamycin response; reporter increase, % at 12.5 µM; 0.23% of 360,000 active;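 active means mean luciferase reporter signal, scaled so untreated is 0 and the glycosylation-blocking control 100, at or above a set limit in every replicate; inconclusive means mean reaches the limit but not every replicate does; inactive means mean below the limit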;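 further: luciferase carries N-glycosylation sites so blocking glycosylation raises the light; 0% = median of neutral control wells and 100% = median of 100 nM tunicamycin wells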
# * marks the source's active call; other numbers are inactive results; u = inconclusive; x = no result given. Hits are enriched below; roughly 3% of the tested compounds scored in any of these assays.
SMILES,T cruzi inh,PfHsp90 set2,PvdQ acylase,HSF1 activator,CaV13 ICDI inh,Glyco luc inh
FC(F)(F)c1cccc(NC(=S)N(CCCN2CCCC2)Cc2cccn2Cc2ccc(Cl)cc2)c1,71*,14,0,10,-5,-5
COC(=O)c1sc(NC(=O)/C=C/c2ccc(C)o2)nc1C,-19,-5,-13,57*,-3,0
COC(=O)C1=C(C)NC(C)=C(C(=O)OC)C(N2C(=O)CCC2=O)C1 (centres undefined),x,x,x,x,-3,x
CCn1c(CNc2ccc(Cl)cc2)nnc1SCC(=O)NCc1ccccc1,9,25,-12,60*,-4,-2
O=C(CCNS(=O)(=O)c1ccc(Br)s1)Nc1ccc(Cl)cc1,58*,7,-11,9,-6,-1
O=C(NCc1ccccc1)C(CCc1ccccc1)n1c(=O)c(-c2ccccc2)nc2ccccc21 (centres undefined),x,x,x,x,-11,x
CC(=O)Nc1ccc(NC(=O)COC(=O)[C@@H](NC(=O)c2ccc(F)cc2)C(C)C)cc1,-5,-21,-7,62*,-4,-1
Cc1[nH]nc2c1C(c1cccc(C(F)(F)F)c1)NC2=O (centres undefined),x,x,x,x,-4,x
O=C(Nc1nccs1)c1ccc(COc2ccccc2)o1,-17,-5,-1,56*,-20,1
O=[N+]([O-])c1ccc(N2CCN(c3ccccc3)CC2)nc1,-23,-1,1,16,-18,-1
CCCCN(CC)CCCNC(=O)c1cn(-c2ccc(OC)cc2)c(=O)c2ccccc12,58*,-36,-15,-3,-3,-1
O=[N+]([O-])c1ccccc1N=Nc1ccc(O)cc1,-11,-2,-5,-15,-4,3
COc1cc2c(cc1OC)C(CNC(=O)C=Cc1cc(OC)c(OC)c(OC)c1)C2 (centres undefined),x,x,x,x,-6,6
c1ccc(-c2cc(CSc3nc4ccccc4[nH]3)on2)cc1,0,-14,-7,61*,-4,-4
COc1ccc(C(=O)Nc2ccc(S(=O)(=O)N(C)c3ccccc3)cc2)cc1,6,3,-9,28,-2,-3
COc1ccc(-n2sc3c(c2=S)-c2cc(OC)ccc2NC3(C)C)cc1,32,21,-1,5,0,-1
Cc1occc1-c1nnc(-c2cc([N+](=O)[O-])cc([N+](=O)[O-])c2)o1,66*,106*,-21,12,-7,5
CCOC(=O)c1cnc2c(c(C)nn2C)c1Oc1ccc(Cl)cc1,-4,x,-9,16,-3,-2
CCc1noc(C)c1C(=O)N1CCN(c2ccc([N+](=O)[O-])cc2)CC1,x,x,x,x,-10,3
CCN(CC)CCn1c(=N)n(CC(O)COc2ccccc2)c2ccccc21 (centres undefined),-6,-8,-8,3,-5,-2
COc1ccccc1N1CCN(C2CCN(C3CCC(c4ccccc4)CC3)CC2)CC1 (centres undefined),40,x,x,-1,x,x
O=C(CCCn1cnc([N+](=O)[O-])n1)Nc1cccc(Cl)c1Cl,41,-11,17,-1,-1,3
O=Cc1c[nH]c2ccc(S(=O)(=O)N3CCCCC3)cc12,x,x,x,x,-5,-4
O=C(CN1C(=O)COc2ccccc21)N(Cc1ccccc1)Cc1ccccn1,2,12,-1,-1,-8,0
Cc1ccc(S(=O)(=O)N2CCN(C(=O)CCn3cncn3)CC2)cc1,-2,-9,-17,3,-5,1
SMILES,T cruzi inh,PfHsp90 set2,PvdQ acylase,HSF1 activator,CaV13 ICDI inh,Glyco luc inh
O=C(Nc1nc(-c2ccccn2)cs1)C1CC1,-16,-10,3,13,-7,1
c1cnc(N2CCN(Cc3c[nH]c4ccccc34)CC2)nc1,50,0,1,2,x,-2
Cn1nc(-c2ccc(Cl)cc2)c2cc(C(=O)N3CCN(c4ccccc4)CC3)sc21,24,-5,-3,10,48*,-2
COc1ccc(NC(=O)c2cc3ccccc3o2)cc1,11,-1,18,55*,-5,-5
ClC1=C(Cl)C(Cl)=C(Cl)C1=C/C=C/c1ccccc1,63*,4,-3,-14,-5,-9
Cc1nn(-c2ccccc2)c(N)c1N=Nc1ccc2ccccc2c1,-26,-16,3,78*,-5,-1
CCCCCCc1cc2cc(-c3nnc(-c4ccccc4O)o3)c(=O)oc2cc1O,8,-16,6,-14,4,-11
COc1ccc(OC)c(C2CC(c3ccccc3)=NN2C(=S)Nc2ccccc2)c1 (centres undefined),3,0,-10,0,-5,14
O=C(CCCn1cnc([N+](=O)[O-])n1)Nc1ccc(Cl)c(Cl)c1,82*,21,-3,-3,-5,1
Cc1ccc(NC(=O)c2ccc(NCCCN3CCOCC3)c([N+](=O)[O-])c2)cc1Cl,33,13,3,26,-6,6
Brc1ccc(CN2CCN(c3ncc(Cc4ccccc4)cn3)CC2)cc1,x,x,x,x,-9,x
COc1ccc2c(C)nc(Nc3nc(-c4ccccc4)cc(=O)[nH]3)nc2c1,37,17,-27,95*,-5,94*
C=CC[n+]1c(/C=C2\C=Cc3cc(C)ccc3N2CC)ccc2ccccc21,66*,13,0,3,-19,24
O=C(Oc1ccccc1/C=C\C(=O)c1cc2ccccc2o1)c1cccc(F)c1,-28,4,2,235*,-6,4
CN1C(c2ccccc2)CC(C)(O)CC1c1ccccc1 (centres undefined),x,x,x,x,-11,x
Cc1cccc(Nc2c([N+](=O)[O-])cc(C(=O)N3CC(=O)Nc4ccccc43)cc2[N+](=O)[O-])c1,84*,8,2,26,-4,-1
Oc1c(Br)cc(Br)c2cccnc12,x,107*,-10,x,-5,1
CCOc1ccc(CN2CCC(C(=O)N3CCN(c4ccccc4F)CC3)CC2)cc1OC,69*,0,-11,-6,-8,-2
COc1ccc(NC(=S)NC(NC(=O)c2cccc3ccccc23)C(Cl)(Cl)Cl)c([N+](=O)[O-])c1 (centres undefined),68*,-10,-16,17,x,4
O=C1NC[C@@H](CCCCN2C[C@H](Cc3ccccc3)N(CCc3ccccc3)C(=O)C2=O)N(CCc2ccccc2)C1=O,x,x,x,x,-4,x
c1ccc(CN2CCC(Nc3nc(-c4cccnc4)nc4ccccc34)CC2)cc1,59*,-2,11,25,-3,40*
COc1ccc2c(c1)-c1c(sn(-c3ccccc3)c1=S)C(C)(C)N2,51,-7,-4,55*,-18,1
COc1ccc(C(=O)NC(=S)N(C)C2CCCCC2)cc1,x,-2,0,x,-6,-2
O=[N+]([O-])c1cccc(-c2nc(-c3ccccc3)no2)c1,4,-17,-3,56*,-7,-3
Cc1ccc(N2CCN(C(CCc3ccccc3)C(=O)Nc3c(C)cccc3C)CC2)cc1 (centres undefined),x,x,x,x,-15,x
O=c1[nH][nH]c2c1[C@@H](c1ccc(F)cc1)O[C@H](CCOCc1ccccc1)C2,x,x,x,x,-4,x
CCOc1cc(S(=O)(=O)NC2CCCCCC2)ccc1F,3,108*,-9,-1,x,-2
